Screening results (PubChem BioAssay)
Only a selection was taken, and hits are over-represented in it overall.
CHOP inhibitor = inhibitors of CHOP promoter induction, primary screen, cell-based, unfolded protein response, luciferase reporter; CHO-K1 CHOP-promoter luciferase, tunicamycin-induced, 15-18 h; inhibition, % at 10 µM; 220,000 tested, 3.8% active; AID 2732, 2010;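 active = compounds that reduced the stress-induced luciferase reporter signal by more than about 70% of percent inhibition, limit read from the data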;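 note: 0% = tunicamycin plus vehicle and 100% = wells without tunicamycin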
A1 inh = caspase 3/7 activation in MEF A1-2A-BIM cells, primary screen, A1 inhibitor project, cell-based, luminescence, HTS. Caspase-Glo 3/7 luminescence, 3 h; percent of clofoctol response, vehicle zero. caspase activation, % (concentration not given with the values). 330,000 tested, 0.066% active;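 active = over half of replicate activation scores above 10%, or exactly half above 10 with the replicate mean above 10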
UPR XBP1 act = activators of adaptive XBP1 UPR arm, primary screen, cell-based, CHO-XBP1 luciferase reporter, luminescence, uHTS. IRE1-XBP1 UPR activation; percent of tunicamycin response, DMSO as zero. activation, % at 20 µM. 330,000 tested, 0.33% active;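 active = versus positive control, 20 µM dose yields 30% or more activation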;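 note: 100% = tunicamycin at 10 µg/mL and 0% = DMSO only wells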
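Assay system: CHO-XBP1 luciferase reporter cells; Schedule: 6 h treatment, 37 °C; Detection: glow luminescence from Steady-Glo reagent; Benchmarks: high control tunicamycin 10 µg/mL final, low control DMSO vehicle only.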
UPR CHOP act = activators of apoptotic CHOP UPR arm, primary screen, cell-based, CHO-CHOP luciferase reporter, luminescence, uHTS; UPR activation; percent of tunicamycin response over DMSO baseline; activation, % at 10 µM; 330,000 tested, 0.34% active;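 active = at 10 µM dose, activation of 40% or more, normalized to positive control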;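 note: 100% = tunicamycin at 10 µg/mL and 0% = DMSO alone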
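Evaluation: % reporter activation, DMSO baseline versus tunicamycin full activation; System: CHO-CHOP luciferase reporter cell line; Input: 500 cells/well; Incubation: 6 h compound treatment, 37 °C; Measured by: Steady-Glo luciferase luminescence; Dosing: one dose, 10 µM in 0.5% DMSO; Buffer or medium: F12 medium, 10% FBS; Benchmarks: positive tunicamycin 10 µg/mL, negative DMSO alone.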
* = called active by the depositor; . = no result shown.

SMILES	CHOP inhibitor	A1 inh	UPR XBP1 act	UPR CHOP act
Cc1ccc2c(c1)CC1(CN2C)C(=O)NC(=O)N(CCc2ccccc2)C1=O (stereo not drawn)	91*	0	0	-1
CCC(=Nc1ccccc1NC(C)=O)c1c(O)n(C)c(=O)n(C)c1=O	5	0	-1	-1
O=c1c2ccccc2nc(-c2ccco2)n1-c1ccc(Br)cc1	7	1	0	-1
C[C@]12CC[C@H](O)CC1=CC[C@@H]1[C@@H]2CC[C@@]2(C)[C@H]1CC[C@]2(C)O	.	-1	-2	0
O=C(O)c1ccc2c(c1)C1C(Cl)C(Sc3ccccc3[N+](=O)[O-])CC1C(c1cccc([N+](=O)[O-])c1)N2 (stereo not drawn)	81*	.	.	.
CN1CCc2cc3c(c4c2C1Cc1ccccc1-4)OCO3 (stereo not drawn)	.	-1	-3	2
CCCCCCn1c(=O)c(C(=O)Nc2nc(CC(=O)OCC)cs2)c(O)c2ccccc21	84*	0	-2	18
CCCCCn1c(=O)c(C(=O)Nc2ccccn2)c(O)c2ccccc21	.	0	-2	15
CCOC(=O)Cc1csc(NC(=O)c2c(O)c3ccccc3n(CCC(C)C)c2=O)n1	89*	0	-2	12
COc1cccc(/C=C2\N=C(c3cncc(Br)c3)OC2=O)c1	85*	0	0	1
CCCCn1c(O)c(C=NC2CC3CCC2(C)C3(C)C)c(=O)[nH]c1=O (stereo not drawn)	95*	-1	0	1
CC1(C)CN=C(Nc2ccc(F)c(F)c2)S1	82*	0	0	2
COC1=CC(=O)[C@]2(C=C1OC)OC[C@@H]1Oc3c(ccc4c3C=CC(C)(C)O4)C(=O)[C@@H]12	.	2	0	3
CC(C)Oc1cc(-n2c(=S)[nH]c3ccccc3c2=O)c(Cl)cc1Cl	83*	1	2	1
CCOP1(=S)Oc2cc3c(cc2C(C(=O)OC)(C(F)(F)F)O1)OCO3 (stereo not drawn)	82*	0	-2	0
Cc1cc(/C=C2\C(=O)NC(=O)N(c3ccc(Cl)cc3)C2=O)c(C)n1C	79*	0	1	-1
O=C1N(CN2CCOCC2)c2ccccc2C1(O)c1c[nH]c2ccccc12 (stereo not drawn)	-1	.	-3	1
CC1(C)CN=C(Nc2ccc(F)c(Cl)c2)S1	-13	-1	2	2
Clc1ccc2c(c1)C(c1ccccc1Cl)=NCc1nnc(N3CCN(CCOc4ccccc4)CC3)n1-2	88*	-1	-2	0
NC(=O)Nc1ccc(C(=O)OCC(=O)Nc2ccc(Cl)cc2C(=O)c2ccccc2)cc1	76*	0	1	0
C=CCn1c(O)c(C=Nc2ccc(N(CC)CC)cc2)c(=O)[nH]c1=O	71*	-1	2	0
CCCCCn1c(=O)c(C(=O)Nc2cccc(C)c2)c(O)c2ccccc21	.	2	-4	-1
CCN(C(=O)COC(=O)C(O)(c1ccccc1)c1ccccc1)c1c(N)n(Cc2ccccc2)c(=O)[nH]c1=O	.	.	-2	1
CCC[C@H](N[C@@H](CCC)[C@H](O)c1ccccc1)[C@H](O)c1ccccc1	.	1	2	-1
COc1ccc(OC)c(N=Cc2c(O)n(Cc3ccccc3)c(=S)[nH]c2=O)c1	15	0	12	6
SMILES	CHOP inhibitor	A1 inh	UPR XBP1 act	UPR CHOP act
Cc1ccc(CN2C(=O)NC(=O)C3(Cc4c(nc5ccccn5c4=O)N4CCCCCC43)C2=O)cc1 (stereo not drawn)	86*	-2	2	8
O=C1NC(=O)C(=Cc2ccc(-c3ccccc3[N+](=O)[O-])o2)C(=O)N1	95*	0	-3	0
CCOc1ccc(N=Cc2c(O)n(CCc3ccc(OC)c(OC)c3)c(=O)[nH]c2=O)cc1	90*	1	-6	1
COC(=O)C1=C(c2cccc(OC)c2OC)C[C@@H]2CC[C@H]1N2C(=O)NCCCOC(C)C	.	0	2	0
O=C(O)c1cccc2c1NC(c1cccc([N+](=O)[O-])c1)C1CC(Sc3ccccc3[N+](=O)[O-])C(Cl)C21 (stereo not drawn)	51	.	-3	-1
CCCCn1c(NC(=O)c2ccc(Br)o2)c(C(=O)OCC)c2nc3ccccc3nc21	24	1	62*	7
CCCCN1C(=O)/C(=C/C=C/c2ccco2)C(=O)NC1=S	-30	.	.	.
N#CC(C#N)=Cc1ccc(-c2ccccc2F)o1	-28	1	.	.
C#C[C@]1(O)CCC2C3CCC4=C/C(=N/OCC(=O)NC(C)C(=O)NC(CCSC)C(=O)O)CC[C@]4(C)C3CC[C@@]21C (stereo partly drawn)	.	0	-4	-1
Cc1ccc(OP(=O)(NC(C)c2ccccc2)Oc2ccc(C)cc2)cc1 (stereo not drawn)	77*	0	-2	-1
CCOc1cccc(=NC2CCCCC2)c2c(C)n(C)c(C)c12	79*	2	-2	8
CC1CCN(C(=O)c2ccc(N3CC4CC(C3)c3cccc(=O)n3C4)c([N+](=O)[O-])c2)CC1 (stereo not drawn)	25	0	0	1
Cc1ccc2c(c1)CC1(CN2C)C(=O)NC(=O)N(c2ccccc2C)C1=O (stereo not drawn)	34	0	-2	2
CCn1cc(C(=O)c2cccs2)c2ccccc21	77*	1	8	-1
CC(Cc1ccccc1)NC(=O)c1ccc(N)cc1 (stereo not drawn)	.	-1	-1	2
CC(C)(O)[C@H]1O[C@H]2CC[C@@]3(C)[C@@](O)(CC[C@H]4Cc5c([nH]c6ccccc56)[C@@]43C)C2=CC1=O	82*	0	-7	1
O=P(Nc1cccc(Cl)c1)(Oc1ccccc1)Oc1ccccc1	-13	-1	-2	2
O=Cc1cn(Cc2ccccc2[N+](=O)[O-])c2ccccc12	24	0	-3	-1
O=c1[nH]c(=O)n(Cc2ccccc2)c(O)c1/C=C1\C=Nc2ccccc21	83*	0	12	-3
Cc1cccc(CNCCc2ccccc2)n1	26	0	-1	2
CCCCCCn1c(=O)c(C(=O)Nc2c(C)n(C)n(-c3ccccc3)c2=O)c(O)c2ccccc21	90*	0	4	1
COc1ccc(C[C@H]2NC[C@H](O)[C@H]2OC(C)=O)cc1	.	7.5*	-11	-7
Cc1cc2c(C(C)C)c(O)c(O)c(C=O)c2c(O)c1-c1c(C)cc2c(C(C)C)c(O)c(O)c(C=O)c2c1O	109*	.	.	.
